TPT1 inh – C. albicans TPT1 enzyme inhibition. AID 1962. inhibition, % at 5 µM. 0.81% of 300,000 active. recombinant caTPT1, FP RNA substrate dephosphorylation;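 active means inhibition above the mean of all tested compounds plus 3 SD, set per screening campaign, cut at about 24% in these data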;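 further: plate controls were DMSO alone for no effect and ferristatin control at 100 nM for full effect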
HNF4A DNA FP – change in binding of human HNF4 alpha to DNA. P41235. HNF4a-FITC DNA binding, fluorescence polarization, 1 h. activity change, % at 10 µM. 0.3% of 360,000 active. AID 1224865; in the data active means activity change above about 30%, passing the limit was not always enough
Rpn11 inh – Rpn11 (human) deubiquitinase inhibition; O00487; human 26S proteasome, Ub4-pepOG fluorescence polarization; 20S core pre-blocked with epoxomicin; calls only at 20 µM; 0.59% of 360,000 active; AID 588493;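 active means inhibition at 20 µM, scaled to each plate's controls, above about 33%, limit read from the data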
CSN inh – CSN deneddylation inhibition. Purified CSN, SCF-Nedd8-OG deneddylation, fluorescence polarization. inhibition, % at 12.5 µM. 0.38% of 360,000 active. Q92905. AID 651999;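 active means pattern-corrected inhibition above about 35%, with an unprinted fluorescence ratio check between 0.5 and 1.5, limit read from the data, passing the limit was not always enough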;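 further: 0% = enzyme with substrate and 100% = substrate without enzyme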
Target sequence (Q92905 whole entry, looked up, one chain of several): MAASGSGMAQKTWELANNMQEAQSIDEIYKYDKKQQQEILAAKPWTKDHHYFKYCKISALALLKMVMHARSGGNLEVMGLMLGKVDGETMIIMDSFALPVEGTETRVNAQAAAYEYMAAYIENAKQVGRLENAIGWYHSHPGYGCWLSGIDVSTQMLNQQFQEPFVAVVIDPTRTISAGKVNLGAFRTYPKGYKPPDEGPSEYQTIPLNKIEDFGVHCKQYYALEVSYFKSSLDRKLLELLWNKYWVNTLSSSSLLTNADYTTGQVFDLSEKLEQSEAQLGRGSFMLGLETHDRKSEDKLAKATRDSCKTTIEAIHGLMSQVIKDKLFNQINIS
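Assay system: Purified human Csn5 enzyme expressed in HEK293T cells | Amount: Enzyme 0.24 nM | Measured by: Fluorescence polarization readout | Medium: Tris/NaCl/DTT buffer, pH 7.5 | Compound dosing: One concentration, 12.5 µM, 0.25% DMSO | Times: 90 min incubation of compound, enzyme and substrate at room temperature | Control set: no-enzyme wells high, enzyme-with-substrate wells low | Read-out: % inhibition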
Numbers without * were called inactive; i = inactive; . = no result given; + = active, no number. Most compounds without a hit are left out; they make up all but 1.5% or so of the library.

SMILES	TPT1 inh	HNF4A DNA FP	Rpn11 inh	CSN inh
O=C(N/N=C/c1ccccc1)c1ccc(N2CCCC2=O)cc1	-1	5	i	2
CCOC(=O)C1CCN(c2nc3ccccc3nc2C(C#N)C(=O)OC(C)COC)CC1 (centres undefined)	12	2	i	4
CN1/C(=C/C=C/c2n(C)c3cc([N+](=O)[O-])c([N+](=O)[O-])cc3[n+]2C)C(C)(C)c2ccccc21	.	95*	i	11
C(=Cc1c[nH]c2ccccc12)c1ccc2ccccc2n1	.	37*	i	10
OCCN(CCO)c1cc2c3ccccc3ccc2c2ccccc12	.	-2	i	45*
Cc1cc(OCC(=O)NCC(c2ccc(F)cc2)N2CCOCC2)ccc1Cl (centres undefined)	.	2	i	-4
O=C(CSc1nc(-c2ccc(F)cc2)nc2ccc(F)cc12)Nc1cccc(C(=O)O)c1	0	1	i	12
CN1/C(=C/C(=O)c2ccc(Cl)cc2)Sc2cc3c(cc21)OCO3	19	45*	.	-9
Cc1ccccc1S(=O)(=O)c1c(C)cc(C)n(C)c1=O	3	2	i	43*
CCCCCCNc1ccc(C(=O)OCC)cc1	.	-4	i	124*
CCCCCCCCCCCCCCC[C@@H](O)[C@@H](N)CO	.	121*	i	84*
Cc1ccc(C(=O)Nc2cccc(-c3cn4ccccc4n3)c2)cc1	-1	-1	i	35*
CCCC(=O)Nc1ccc(NC(=O)c2cc3ccccc3o2)c(OC)c1	-4	-1	i	5
COC(=O)C(=O)C1CCc2c(Cl)cc(OC)c(OC)c2C1=O (centres undefined)	.	0	i	-3
COc1ccc(C(=O)/C=C/N(C)C)cc1OC	9	2	i	4
COc1nc(N)nc2nc[nH]c12	-2	3	i	3
COc1ccc(/C=C2\SC(=S)N(NC(=O)c3ccncc3)C2=O)cc1OC	6	.	.	.
N#Cc1c(N)n(-c2ccccc2N)c2nc3ccccc3nc12	7	4	i	7
O=C(/C=C/c1ccc(NC(=O)c2ccccc2-c2ccccc2C(=O)O)cc1)c1ccccc1	20	31	.	51*
Nc1ccc(OCCCc2c(N)nc(N)nc2N)cc1	-5	5	+	30
COc1cccc(N2CCN(C(=O)CN3C(=O)NC(C)(c4ccc5ccccc5c4)C3=O)CC2)c1 (centres undefined)	2	6	i	4
CCOC(=O)[C@]12CCC=C1N(Cc1ccc(Cl)cc1Cl)C(=O)[C@H](CC(=O)NCCCN1CCCC1=O)C2	.	-5	.	-2
CN(C)S(=O)(=O)c1ccc(N2CCCC2)c(C(=O)NNC(=O)COc2ccc(Cl)cc2)c1	-1	1	i	9
CCc1ccc(/C=N/N2CCN(c3ccccn3)CC2)cc1	3	61*	i	1
COc1ccccc1Cc1c(C2CCCCC2)nc2ccc(C)cn12	.	3	i	10
SMILES	TPT1 inh	HNF4A DNA FP	Rpn11 inh	CSN inh
O=C(/C=C/c1ccccc1)c1cc(Br)ccc(=O)c1O	17	3	i	34
N#C/C(=C\c1coc2ccccc2c1=O)C(N)=S	0	15	+	14
Cn1cc(C(=O)c2ccccc2C(=O)O)cc1C(=O)C(Cl)(Cl)Cl	0	1	i	43*
CC(=O)Oc1ccc(/C=C2/SC(=S)N(Cc3ccccc3)C2=O)cc1	10	50*	i	13
CCOc1ccc(/C=C2\SC(=S)N(CCC(=O)Nc3cccc(C(=O)O)c3)C2=O)cc1	-3	-1	i	16
CCc1nc2ccccc2c(C(=O)OCC(=O)N(CCOC)c2c(N)n(Cc3ccccc3)c(=O)[nH]c2=O)c1C	.	-1	i	+
CN(/N=C/c1ccncc1)c1cnn(-c2ccc(F)c(Cl)c2)c(=O)c1Cl	-4	-2	i	44*
CCCCCCCCCCCCCCCC[n+]1ccccc1	.	8	+	4
COc1ccc(/C=N/n2cnc3c([nH]c4ccc(F)cc43)c2=O)cc1CN1CCCC1	-4	7	i	85*
O=C(Nc1ccccc1C(F)(F)F)NC1(C(=O)N2CCOCC2)CCCCC1	.	-22	.	43*
CCN1C(=O)c2cccc3c(S(=O)(=O)N4CCNCC4)ccc1c23	.	1	i	0
CC(C)N1CCc2c(sc(NC(=O)CN3C(=O)c4ccccc4C3=O)c2C(N)=O)C1	1	-2	i	-1
COc1cc(/C=C2/SC(=O)NC2=O)ccc1OC(=O)c1ccco1	-1	2	i	0
CC(C)N=C1NN=C(c2ccc(Cl)c(Cl)c2)CS1	.	2	i	0
COc1cccc(/C=C2\SC(=O)NC2=O)c1OCc1ccc(C(=O)O)cc1	3	0	i	-4
CC1CC(=O)N(CC(=O)Nc2ccc(F)cc2F)c2ccccc2S1(=O)=O (centres undefined)	-1	-1	i	-1
COc1ccc(C2C(C(=O)c3ccccc3)N3c4ccccc4C=CC3C2[N+](=O)[O-])cc1 (centres undefined)	.	113	.	37*
Cc1cccc(NCC(=O)NNC(=S)Nc2ccccc2)c1	-2	-2	i	2
Cc1cccc(NC(=O)NCCN2CCN(c3ccccc3)CC2)c1C	-1	0	i	2
CCOC(=O)C1CCN(Cc2cccc(OCc3ccccc3)c2)CC1	1	-2	i	2
CCc1ccc2nc(N3C(=O)C(O)=C(C(=O)c4ccco4)C3c3cccs3)sc2c1 (centres undefined)	-3	8	+	11
N#Cc1c(N2CCCC2)nc(N)c2c(N)nc(N3CCCC3)cc12	0	36	i	55*
Cc1cccc(NC(=O)c2cc(-c3cc(C)cc(C)c3O)n[nH]2)c1	-1	31*	i	2
CCN1CCc2c(sc(NC(=S)NC(=O)c3ccccc3)c2C#N)C1	28*	9	i	48*
COc1ccc(C2=NOC(Cn3nc(-c4ccccc4)cc3C(=O)NCc3cccc(C(F)(F)F)c3)C2)cc1 (centres undefined)	.	3	i	-4
SMILES	TPT1 inh	HNF4A DNA FP	Rpn11 inh	CSN inh
O=C(NC1CCCC1)c1cnn2c(C(F)(F)F)cc(-c3ccc4c(c3)OCO4)nc12	-4	70*	.	22
COc1ccc(C(=O)COC(=O)C2COc3ccccc3O2)cc1F (centres undefined)	.	1	i	-5
CCN(CC)c1ccc2cc(NC(=O)CCC(=O)O)c(=O)oc2c1	-28	-49	i	-16
Cc1ccccc1N=Nc1c(O)[nH]c2ccccc12	9	2	i	-1
Cc1cc(C)cc(NC(=O)Cn2nnc(C(=O)NCCc3ccccc3)c2N)c1	1	-1	i	37*
CCOC(=O)C1CCN(c2cc(=O)n(C3CCCCC3)c(=O)[nH]2)CC1	-4	40*	i	1

Compound activity deposited in PubChem BioAssay by several laboratories.
